Measurements pooled from the literature.
Lines come from different studies, so protocols differ. Converted amounts (≈) assume the structure as drawn.

N#CCc1c[nH]c2ccccc12 has an EC90 of 1230 µM (Cryptosporidium parvum; parasite growth; HCT-8; 24 h, intracellular).
COC(=O)c1cc(-c2cccc(NC(=S)NC3CCCCC3)c2)on1 gave an MIC of over 64 µg/mL (Klebsiella pneumoniae; microbial growth, broth dilution; BAA1705).
CC(C)CCCCCCCCCCCCCCc1cc(O)cc(O)c1 has an IC50 of 46.3 µM (Streptococcus pneumoniae; microbial growth).
For N#Cc1c[nH]c2ccccc12, the EC50 was 163 µM (Cryptosporidium parvum; parasite growth; HCT-8; 24 h, intracellular).
The IC50 of O=C(N/N=C1\C(=O)N(Cc2ccccc2)c2ccc(Cl)cc21)c1cc2ccccc2[nH]1 is reported as 3.49 µM (Swiss-3T3; cell growth or viability; 72 h).
COC(=O)c1cc(-c2cccc(NC(=S)Nc3cc(C(F)(F)F)cc(C(F)(F)F)c3)c2)on1 gave an MIC of over 64 µg/mL (Klebsiella pneumoniae; microbial growth, broth dilution; BAA1705).
O=C(N/N=C1\C(=O)N(Cc2ccccc2)c2ccc(Br)cc21)c1cc2ccccc2[nH]1 has an inhibition of 94.7% (HT-29; cell growth or viability; 30 µM).
With CCC(CCCCCCCCCCc1cc(O)cc(O)c1)C(C)C (centres unmarked) the IC50 was over 200 µM (Klebsiella pneumoniae; microbial growth; ATCC29665).
O=C(N/N=C1\C(=O)N(Cc2ccccc2)c2ccccc21)c1cc2ccccc2[nH]1 gave an inhibition of 92.7% (HT-29; cell growth or viability; 30 µM).
With COC(=O)c1cc(-c2cccc(NC(=S)Nc3ccccc3Cl)c2)on1 the MIC was over 64 µg/mL (Klebsiella pneumoniae; microbial growth, broth dilution; BAA1705).
For CCC1(c2ccc(N)cc2)CCC(=O)NC1=O (centres unmarked), the IC50 was over 50 µM (A2780; cell growth or viability, CCK-8; 48 h).
COC(=O)c1cc(-c2cccc(NC(=O)Nc3ccc(Cl)c(C(F)(F)F)c3)c2)on1 has an MIC of over 64 µg/mL (Klebsiella pneumoniae; microbial growth, broth dilution; BAA1705).
Cc1cccc(-n2ncc(Cl)c(Cl)c2=O)c1 gave an IC50 of 1.24 µM (NCI-H1650; cell growth or viability, resazurin; 96 h).
With CCOC(=O)c1nnn(-c2cccc(NC(=O)Nc3ccc(Cl)c(Cl)c3)c2)c1C the MIC was over 64 µg/mL (Klebsiella pneumoniae; microbial growth, broth dilution; BAA1705).
COc1c2c(cc3c1OCO3)[C@]13C=C[C@H](OC)C[C@@H]1[N@](C2)C[C@H]3OC(=O)c1ccco1 has an IC50 of over 10 µM (HT-29; cell growth or viability, WST-1).
O=C(N/N=C1\C(=O)N(Cc2ccc(Cl)cc2)c2ccccc21)c1cc2ccccc2[nH]1 gave an IC50 of 2.64 µM (HT-29; cell growth or viability).
With COC(=O)c1cc(-c2cccc(NC(=O)Nc3c(C)cccc3C)c2)on1 the MIC was over 64 µg/mL (Klebsiella pneumoniae; microbial growth, broth dilution; BAA1705).
CCCCCCCCCCCCCCCCCCCCc1cc(O)cc(O)c1 gave an IC50 of over 200 µM (Streptococcus pneumoniae; microbial growth).
With N#Cc1ccc(CN2C(=O)/C(=N\NC(=O)c3cc4ccccc4[nH]3)c3ccccc32)cc1 the IC50 was 8.11 µM (HT-29; cell growth or viability).
The MIC of CO[C@H]1/C=C/O[C@@]2(C)Oc3c(C)c(O)c4c(O)c(c(/C=N/N5CCN(C)CC5)c(O)c4c3C2=O)NC(=O)/C(C)=C\C=C\[C@H](C)[C@H](O)[C@@H](C)[C@@H](O)[C@@H](C)[C@H](OC(C)=O)[C@@H]1C is reported as 0.1 µg/mL (≈ 0.122 µM) (Mycobacterium tuberculosis variant bovis BCG; microbial growth; BCG; 7 days).
With Cc1ccc(CN2C(=O)/C(=N\NC(=O)c3cc4ccccc4[nH]3)c3ccccc32)cc1 the IC50 was 2.45 µM (HT-29; cell growth or viability).
CC(C)CCCCCCCCCCCCc1cc(O)cc(O)c1 has an IC50 of 77.3 µM (Streptococcus pneumoniae; microbial growth).
The MIC of COC(=O)c1cc(-c2cccc(NC(=O)Nc3ccc(C(F)(F)F)cc3)c2)on1 is reported as over 64 µg/mL (Klebsiella pneumoniae; microbial growth, broth dilution; BAA1705).
